Read-outs that look alike come from different tables or passages of the source.
Columns and labels:
[1] = cited from earlier work
[2] = format: in vivo, healthy adult subjects (human)
Summary of the method: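 Open-label, fixed-sequence, three periods, ≥10-day washouts, overnight-fasted. Single oral inhibitor FDC (50 mg/100 mg) given alone, after H2-antagonist 20 mg orally ~10 h and 2 h before, or ~2 h after PPI 40 mg on day 5 of 5 daily doses. Plasma sampled predose to 96 h; LC-MS/MS. Noncompartmental; t½ = ln2/λz; GMRs via mixed-effects model on log values.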

[3] = ref previous studies; cited from earlier work

Row | Structure (SMILES) | solubility versus stomach pH [1] | C24 GMR ([2]; GZR, EBR/GZR FDC + FAM / EBR/GZR FDC) | C24 GMR ([2]; GZR, EBR/GZR FDC + PAN / EBR/GZR FDC) | half-life ([2]; human, plasma, po, 100 mg) [h] | apparent terminal half-life (t½) [3] [h] | time to maximum drug concentration (tmax) [3] [h] | tmax, median ([2]; EBR in plasma, EBR/GZR FDC + FAM 20 mg given 10 h and 2 h before) [h] | C24 GMR ([2]; EBR, EBR/GZR FDC + FAM / EBR/GZR FDC) | C24 GMR ([2]; EBR, EBR/GZR FDC + PAN / EBR/GZR FDC) | Tmax ([2]; human, plasma, po, 100 mg) [h]
1 | COC(=O)N[C@H](C(=O)N1CC2(CC2)C[C@H]1c1ncc(-c2ccc3c(c2)C(F)(F)c2cc(-c4ccc5nc([C@@H]6[C@H]7CC[C@H](C7)N6C(=O)[C@@H](NC(=O)OC)C(C)C)[nH]c5c4)ccc2-3)[nH]1)C(C)C [ledipasvir] | decrease as stomach pH increases |  |  |  |  |  |  |  |  | 
2 | COC[C@H]1C[C@@H](c2ncc(-c3ccc4c(c3)COc3cc5c(ccc6nc([C@@H]7CC[C@H](C)N7C(=O)[C@@H](NC(=O)OC)C(C)C)[nH]c65)cc3-4)[nH]2)N(C(=O)[C@H](NC(=O)OC)c2ccccc2)C1 [velpatasvir] | decrease as stomach pH increases |  |  |  |  |  |  |  |  | 
3 | C=C[C@@H]1C[C@]1(NC(=O)[C@@H]1C[C@@H]2CN1C(=O)[C@H](C(C)(C)C)NC(=O)O[C@@H]1C[C@H]1CCCCCc1nc3ccc(OC)cc3nc1O2)C(=O)NS(=O)(=O)C1CC1 [GZR, grazoprevir] |  | 1.12 | 1.17 | 33.8 | ~20 | 2 to 4 |  |  |  | 
4 | COC(=O)N[C@H](C(=O)N1CCC[C@H]1c1nc(-c2ccc3c(c2)O[C@@H](c2ccccc2)n2c-3cc3cc(-c4c[nH]c([C@@H]5CCCN5C(=O)[C@@H](NC(=O)OC)C(C)C)n4)ccc32)c[nH]1)C(C)C [EBR, elbasvir] |  |  |  | 19.3 | ~20 | 2 to 4 | 3.50 | 1.03 | 1.03 | 3.5

From publication PMC5593162 (Clinical and Translational Science, 2017)
